# PubChem BioAssay
# Unmarked numbers belong to inactive results. The list shows a part of the results. Active and inactive are the calls of the source.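 Rule for the calls, unless noted: active = mean percent inhibition of the KCNQ2 thallium signal more than 5 SD above the buffer-only control wells; inactive = the rest.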
# Key:
# [1] = thallium flux activation in parental CHO cells, counter-screen for KCNQ1 potentiator project (AID 493006;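 active = duplicate-averaged activation above buffer control mean plus 5 SD of those controls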); conditions: parental CHO-K1 cells, FluxOR thallium flux, at 10 µM; stronger effect = higher value
# Method in brief: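 Test system: parental CHO-K1 cells, FluxOR dye-loaded / Probe or stimulus: potassium plus thallium depolarizing stimulus, 5x stock 12.5 mM K2SO4, Tl2SO4 / Timing: overnight 37 °C plating, 90 min dye, 20 min dark compound / Measured by: kinetic thallium-flux fluorescence / Read-out: max-minus-min fluorescence over baseline, percent of buffer-to-R-L3 span / Benchmarks: buffer and R-L3 controls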
# [2] = target: Potassium voltage-gated channel subfamily KQT member 1 (Homo sapiens) (UniProt P51787); experiment: KCNQ1 potassium channel potentiators, confirmation, FluxOR thallium flux, CHO cells, duplicates (AID 493007;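 active = potentiation averaged over duplicate wells exceeding buffer-only control mean by more than 3 SD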;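 for outcome: cells depolarized by a potassium plus thallium sulfate stimulus after compound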;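 for potentiation: 0% = buffer-only wells and 100% = R-L3 activator control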); conditions: KCNQ1 cell line, FluxOR thallium flux fluorescence, at 10 µM; stronger effect = higher value, % of reference activator effect, buffer zero
# Sequence of Potassium voltage-gated channel subfamily KQT member 1 (Homo sapiens) (P51787 whole entry, looked up): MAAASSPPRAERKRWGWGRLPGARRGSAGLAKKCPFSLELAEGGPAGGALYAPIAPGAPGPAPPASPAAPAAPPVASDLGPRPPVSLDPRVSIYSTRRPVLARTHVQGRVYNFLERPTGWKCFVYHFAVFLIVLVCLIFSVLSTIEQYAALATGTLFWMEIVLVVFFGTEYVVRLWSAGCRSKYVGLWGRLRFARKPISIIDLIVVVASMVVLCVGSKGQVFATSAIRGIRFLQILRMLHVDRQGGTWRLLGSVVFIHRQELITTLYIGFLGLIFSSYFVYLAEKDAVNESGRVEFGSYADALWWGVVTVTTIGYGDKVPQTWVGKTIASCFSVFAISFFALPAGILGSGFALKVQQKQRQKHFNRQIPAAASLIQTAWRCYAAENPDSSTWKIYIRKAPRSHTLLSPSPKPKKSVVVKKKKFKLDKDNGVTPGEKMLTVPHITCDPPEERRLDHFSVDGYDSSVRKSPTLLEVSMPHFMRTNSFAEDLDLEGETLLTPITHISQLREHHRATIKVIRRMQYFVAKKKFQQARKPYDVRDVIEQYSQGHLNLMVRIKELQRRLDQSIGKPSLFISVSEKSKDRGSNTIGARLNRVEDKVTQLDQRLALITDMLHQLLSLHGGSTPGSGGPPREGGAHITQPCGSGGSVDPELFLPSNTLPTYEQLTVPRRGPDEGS
# Method in brief: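 Assay system: CHO cells carrying KCNQ1 | Controls: Buffer and R-L3 controls | Schedule: FluxOR dye loading 90 min, compound exposure 20 min, room temperature | Read-out: Baseline-normalized fluorescence change, percent of buffer-to-R-L3 range | Replicates: Each compound tested in duplicate | Technique: Kinetic thallium influx fluorescence with FluxOR dye, 10 s baseline, 110 s post-stimulus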
# [3] = target: Potassium voltage-gated channel subfamily KQT member 1 (Homo sapiens) (UniProt P51787); experiment: KCNQ1 channel current potentiators, confirmation, orthogonal assay for KCNQ1 potentiator project, IonWorks patch clamp, KCNQ1-CHO cells (AID 493184;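 active = current rise at least 3 SD above the untreated control mean in each of two repeat wells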); conditions: automated patch clamp current, at 10 µM; stronger effect = higher value
# Method in brief: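 Material: KCNQ1-expressing CHO cells; doses: 10 µM final, single point; probe or stimulus: voltage step from -90 mV holding to +40 mV, 2,000 ms; signal: automated voltage clamp, amphotericin B perforated patch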
# [4] = target: Potassium voltage-gated channel subfamily KQT member 1 (Homo sapiens) (UniProt P51787); experiment: KCNQ1 potassium channel inhibitors, confirmation, cell-based, Tl flux, duplicate (AID 588353;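 active = primary screen active, with duplicate mean exceeding buffer control mean plus 3 SD of buffer wells, cut at about 28% in these data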;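 note: 0% = buffer control ratio and 100% = XE991 inhibitor control ratio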); conditions: KCNQ1 cell line, FluxOR thallium flux fluorescence, at 10 µM, stronger effect = higher value
# Method in brief: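 Test system: CHO cells stably expressing KCNQ1 potassium channel / Evaluation: percent inhibition of fluorescence change ratio, scaled buffer to XE991 / Technique: FluxOR thallium flux fluorescence, 10 s baseline plus 110 s / Schedule: 90 min dye load, 20 min dark compound exposure, room temperature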
# [5] = thallium flux effects in parental CHO cells, counter-screen for KCNQ1 inhibitor project, cell-based, Tl flux (AID 588366;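 active = mean of duplicate thallium-flux fluorescence ratios in parental host cells more than 5 SD below the buffer control mean, cut at about 0.38 in these data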;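 note: ratio is peak minus minimum fluorescence divided by baseline fluorescence; actives read low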); conditions: parental CHO-K1, FluxOR thallium flux fluorescence ratio; at 10 µM; stronger effect = lower value; zero means no signal rise above baseline
# Method in brief: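 Assay system – untransfected parental CHO-K1 cells · Technique – kinetic Tl+ flux fluorescence with FluxOR dye · Timing – FluxOR dye loading 90 min, compound exposure 20 min, room temperature · Replication – duplicate measurements per compound · Also added – K+/Tl+ depolarizing stimulus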
# [6] = target: Potassium voltage-gated channel subfamily KQT member 1 (Homo sapiens) (UniProt P51787); experiment: KCNQ1 channel inhibitors, confirmation, orthogonal assay, cell-based, automated electrophysiology (AID 624120;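 active = KCNQ1 current drop exceeding 3 SD of negative control wells, seen in both duplicate runs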); conditions: KCNQ1-CHO cells, automated patch clamp current; at 10 µM
# Method in brief: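 benchmarks = negative controls | test system = CHO cells expressing human KCNQ1 potassium channel | medium = external buffer at pH 7.4 | probe or stimulus = voltage stimulus of 2,000 ms steps to +40 mV, -80 mV holding | repeats = duplicates | signal = amphotericin-perforated automated patch clamp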
# [7] = target: Potassium voltage-gated channel subfamily KQT member 2 (Rattus norvegicus) (UniProt O88943); experiment: KCNQ2 channel inhibition, selectivity assay for KCNQ1 inhibitor project, cell-based (AID 651746); conditions: KCNQ2 cells, FluxOR thallium flux fluorescence, at 10 µM; stronger effect = higher value;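 for inhibition: 0% = buffer control wells and 100% = XE-991 inhibitor control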
# Sequence of Potassium voltage-gated channel subfamily KQT member 2 (Rattus norvegicus) (O88943 whole entry, looked up): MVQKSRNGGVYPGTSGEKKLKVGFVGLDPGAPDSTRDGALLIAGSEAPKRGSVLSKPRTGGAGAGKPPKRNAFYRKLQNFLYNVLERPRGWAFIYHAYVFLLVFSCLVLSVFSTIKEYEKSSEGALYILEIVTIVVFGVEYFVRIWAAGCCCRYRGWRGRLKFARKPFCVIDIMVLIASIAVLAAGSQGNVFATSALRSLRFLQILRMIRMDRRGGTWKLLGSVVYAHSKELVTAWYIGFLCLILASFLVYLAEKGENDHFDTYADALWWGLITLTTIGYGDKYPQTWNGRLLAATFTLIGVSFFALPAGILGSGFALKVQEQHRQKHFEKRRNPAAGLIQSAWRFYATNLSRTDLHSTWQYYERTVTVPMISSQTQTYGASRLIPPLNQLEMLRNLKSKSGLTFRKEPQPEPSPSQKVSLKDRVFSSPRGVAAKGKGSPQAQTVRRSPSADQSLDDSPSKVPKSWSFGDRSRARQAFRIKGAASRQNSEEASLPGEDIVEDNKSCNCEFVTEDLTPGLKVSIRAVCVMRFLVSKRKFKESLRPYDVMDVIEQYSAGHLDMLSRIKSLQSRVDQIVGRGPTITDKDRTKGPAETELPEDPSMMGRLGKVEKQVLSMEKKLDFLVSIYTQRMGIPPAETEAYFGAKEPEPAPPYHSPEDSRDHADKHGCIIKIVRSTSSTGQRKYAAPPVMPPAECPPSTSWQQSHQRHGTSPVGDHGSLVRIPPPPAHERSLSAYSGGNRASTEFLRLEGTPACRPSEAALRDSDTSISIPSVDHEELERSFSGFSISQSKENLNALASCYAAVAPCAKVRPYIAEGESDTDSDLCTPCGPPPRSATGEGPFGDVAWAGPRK
# [8] = target: T1, Potassium voltage-gated channel subfamily E member 1 (Homo sapiens) + Potassium voltage-gated channel subfamily KQT member 1 (Homo sapiens) (UniProt P15382+P51787); experiment: KCNQ1/KCNE1 channel inhibition, selectivity assay for KCNQ1 inhibitor project, CHO-K1 cells, thallium flux, FluxOR (AID 652147;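 active = mean percent inhibition of duplicate wells above the buffer-only control mean plus 3 SD of those controls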;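 for inhibition: 0% = buffer only wells and 100% = XE-991 inhibitor control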); conditions: FluxOR thallium flux fluorescence, at 10 µM; stronger effect = higher value
# T1 sequence (P51787 whole entry, looked up): as the sequence (P51787 whole entry, looked up) above
# Method in brief: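 System: cells expressing KCNQ1/KCNE1 channels; timing: 20 min compound pre-incubation at room temperature; technique: FluxOR thallium influx fluorescence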
# [9] = target: T1, Potassium voltage-gated channel subfamily E member 1 (Homo sapiens) + Potassium voltage-gated channel subfamily KQT member 1 (Homo sapiens); experiment: KCNQ1/KCNE1 complex potentiators, confirmation, selectivity assay for KCNQ1 potentiator project, thallium flux, CHO-K1 KCNQ1/E1 cells (AID 493186;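 active = mean duplicate activation above the buffer control mean plus 5 SD of those controls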); conditions: FluxOR thallium flux, at 10 µM; stronger effect = higher value
# Method in brief: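 Test system: CHO-K1 cells with KCNQ1/E1. Times: 90-min dye loading then 20-min compound exposure, both at room temperature. Measured by: kinetic FluxOR thallium-flux fluorescence, 10 s baseline plus 110 s after stimulus. Repeats: duplicate wells per compound.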
structure (smiles),measurement,setting,value
COC(=O)c1ccc(CNC(=O)CSc2nc3sc(C)c(C)c3c(=O)n2C)o1,activation,[1],268% (active)
same,potentiation,[2],89.5% (active)
same,outcome,[3],inactive
Cn1c(N/N=C/c2cccs2)cc(=O)n(C)c1=O,outcome,[1],inactive
same,outcome,[2],inactive
same,outcome,[3],inactive
CCCCNC(=O)CNC(=O)c1nn(-c2ccc(OC)cc2OC)c(=O)c2ccccc12,outcome,[1],inactive
same,outcome,[2],inactive
same,outcome,[3],inactive
C=CCSc1nsc(NC(=O)Nc2cccc(C(C)=O)c2)n1,inhibition,[4],100% (active)
same,fluorescence ratio (Tl flux),[5],0.489
same,outcome,[6],inactive
same,inhibition,[7],74% (active)
same,inhibition,[8],60% (active)
CCOC(=O)C1CCN(c2ncnc3c2oc2ccc(Br)cc23)CC1,inhibition,[4],150% (active)
same,fluorescence ratio (Tl flux),[5],0.39
same,outcome,[6],inactive
same,inhibition,[7],129% (active)
same,inhibition,[8],193% (active)
Cc1cc(OC(=O)c2cc(Cl)ccc2Cl)c([N+](=O)[O-])c(=O)[nH]1,outcome,[1],inactive
same,outcome,[2],inactive
same,outcome,[3],inactive
O=C(OCc1ccccc1)C1=NNC2C(=O)N(c3ccccc3)C(=O)C12 (centres undefined),outcome,[1],inactive
same,outcome,[2],inactive
same,outcome,[3],inactive
same,outcome,[9],inactive
Cc1ccc(-c2nn(-c3ccccc3)cc2/C=N/n2c(-c3cccs3)n[nH]c2=S)cc1,outcome,[1],inactive
same,potentiation,[2],23% (active)
same,outcome,[3],inactive
same,outcome,[9],inactive
COc1ccc(Cl)cc1NC(=O)C(C)N1CCc2ccccc21 (centres undefined),inhibition,[4],114% (active)
same,fluorescence ratio (Tl flux),[5],0.428
same,outcome,[6],inactive
same,inhibition,[7],91% (active)
same,inhibition,[8],132% (active)
CC(CNC(=O)COc1ccccc1)OC(=O)Nc1ccc(Cl)c(Cl)c1 (centres undefined),outcome,[1],inactive
same,outcome,[2],inactive
same,outcome,[3],inactive
O=C(NC(=S)NC1CCCc2ccccc21)c1ccc(F)cc1 (centres undefined),outcome,[1],inactive
same,potentiation,[2],19.5% (active)
same,outcome,[3],inactive
same,outcome,[9],inactive
CCS(=O)(=O)N1Cc2ccccc2CC1C(=O)Nc1cccc(S(=O)(=O)N(C)C)c1 (centres undefined),outcome,[1],inactive
same,outcome,[2],inactive
same,outcome,[3],inactive
same,outcome,[9],inactive
COc1cccc(CN2CCN(Cc3cc4ccccc4[nH]3)CC2CCO)c1 (centres undefined),outcome,[1],inactive
same,potentiation,[2],20% (active)
same,outcome,[3],inactive
same,outcome,[9],inactive
CNC(=O)c1ccsc1NC(=O)c1ccc(S(=O)(=O)N2CCc3ccccc32)cc1,inhibition,[4],97% (active)
same,fluorescence ratio (Tl flux),[5],0.446
same,inhibition,[7],115% (active)
same,inhibition,[8],170% (active)
CCCN1Cc2cccc(C(=O)NCc3ccccc3)c2C1=O,inhibition,[4],83% (active)
same,fluorescence ratio (Tl flux),[5],0.478
same,outcome,[7],inactive
same,inhibition,[8],80% (active)
CC(C)OCCCNc1ncnc2c1[nH]c1ccc(F)cc12,inhibition,[4],95.5% (active)
same,fluorescence ratio (Tl flux),[5],0.443
same,outcome,[6],active
same,outcome,[7],inactive
same,outcome,[8],inactive
Fc1cc(Br)ccc1NC(=S)Nc1cccnc1,inhibition,[4],33% (active)
same,fluorescence ratio (Tl flux),[5],0.539
same,outcome,[7],inactive
same,outcome,[8],inactive
O=C(Nc1ccc(Cl)c(Cl)c1)N1CC=C(c2ccccc2)CC1,inhibition,[4],122% (active)
same,fluorescence ratio (Tl flux),[5],0.411
same,outcome,[6],inactive
same,inhibition,[7],110% (active)
same,inhibition,[8],134% (active)
O=C(CCN1c2ccccc2Sc2ccccc21)Nc1ccccc1,inhibition,[4],164% (active)
same,fluorescence ratio (Tl flux),[5],0.384
same,outcome,[6],inactive
same,inhibition,[7],118% (active)
same,inhibition,[8],186% (active)
O=C(Nc1ccc(F)cc1)c1cccnc1N1CCOCC1,inhibition,[4],44% (active)
same,fluorescence ratio (Tl flux),[5],0.517
same,outcome,[7],inactive
same,inhibition,[8],53.5% (active)
Cc1nc(N2CCN(c3ccccn3)CC2)c2c(C)c(C(=O)Nc3ccc(F)c(Cl)c3)sc2n1,inhibition,[4],160% (active)
same,fluorescence ratio (Tl flux),[5],0.345 (active)
same,inhibition,[7],124% (active)
CCN(CC)CC(=O)Nc1sc2c(c1C(=O)c1ccccc1C)CCC2,inhibition,[4],104% (active)
same,fluorescence ratio (Tl flux),[5],0.444
same,outcome,[6],inactive
same,inhibition,[7],89% (active)
same,inhibition,[8],168% (active)
COc1ccc(-c2csc3ncnc(N4CCN(S(=O)(=O)c5cccc(F)c5)CC4)c23)cc1,inhibition,[4],92.5% (active)
same,fluorescence ratio (Tl flux),[5],0.403
same,outcome,[6],inactive
same,inhibition,[7],77% (active)
same,inhibition,[8],122% (active)
COc1ccc(S(=O)(=O)/N=C2\C=C(NS(=O)(=O)c3ccccc3)C(=O)c3ccccc32)cc1,inhibition,[4],31.5% (active)
same,fluorescence ratio (Tl flux),[5],0.44
same,outcome,[7],inactive
same,outcome,[8],inactive
O=C(NCCc1ccccc1)c1ccc2c(c1)N(Cc1ccccc1)CCS2,inhibition,[4],71.5% (active)
same,fluorescence ratio (Tl flux),[5],0.426
same,inhibition,[7],101% (active)
same,inhibition,[8],72% (active)
CCSc1nsc(NC(=O)Nc2cccc(C(C)=O)c2)n1,inhibition,[4],112% (active)
same,fluorescence ratio (Tl flux),[5],0.514
same,outcome,[6],inactive
same,outcome,[7],inactive
same,outcome,[8],inactive
CCCC(=O)N1CCN(c2nnc(-c3ccc(C)cc3)c3ccccc23)CC1,inhibition,[4],"0% [the number is a placeholder, only the call stands]"
same,fluorescence ratio (Tl flux),[5],0.507
same,inhibition,[7],75% (active)
same,inhibition,[8],78% (active)
CC(C)(CCl)C(=O)Nc1ccc(Sc2ccc(F)cc2)cc1,inhibition,[4],166% (active)
same,fluorescence ratio (Tl flux),[5],0.393
same,inhibition,[7],111% (active)
